Laboratory results as given in ChEMBL document CHEMBL1154832, “Synthesis and antitumor activity of new dihydropyridine thioglycosides and their corresponding dehydrogenated forms” (Eur J Med Chem, 2010).

Experiments:
HepG2 = assay: Antitumor activity against human HepG2 cells xenografted in Swiss albino mouse assessed as increase in life span at 10 ug/kg, ip for 10 consecutive days relative to control; assay type: functional
Method in brief: (§1)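 Male Swiss albino mice (20 ± 2 g), acclimatised one week at 25–27 °C, 12 h light/dark. Ascites tumour established by i.p. inoculation of 1 × 10⁶ viable cells. Dosing began 24 h after inoculation, i.p. daily for 10 consecutive days. DMSO vehicle control group; cisplatine 2 mg/kg i.p. for 10 days as reference. Survival time recorded and % increase in life span derived; mean ± SE, n = 10 mice.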

HeLa = assay: Antitumor activity against human HeLa cells xenografted in Swiss albino mouse assessed as increase in life span at 10 ug/kg, ip for 10 consecutive days relative to control; assay type: functional; method in brief: as §1
Mus musculus [1] = assay: Acute toxicity in ip dosed Swiss albino mouse inoculated with human HeLa cells assessed as mortality measured up to two weeks; assay type: organism-based; settings: in vivo
Method in brief: (§2)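 Adult Swiss albino mice fasted 12 h, randomised into groups of 10. Single i.p. administration at graded doses, 1 ml/kg body weight; controls received vehicle alone. Food and water given immediately after dosing. Mortality followed for up to two weeks. LD50 taken as the dose giving 50% mortality.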

Mus musculus [2] = assay: Acute toxicity in ip dosed Swiss albino mouse xenografted with human HepG2 cells assessed as mortality measured up to two weeks; assay type: organism-based; settings: in vivo; method in brief: as §2

| SMILES | Activity (HepG2) | Activity (HeLa) | LD50 (Mus musculus [1]) | LD50 (Mus musculus [2]) |
| --- | --- | --- | --- | --- |
| CC(=O)O[C@H]1O[C@@H](SC2=C(C#N)C(c3ccc([N+](=O)[O-])cc3)C(C#N)=C(N)N2)[C@H](OC(C)=O)[C@@H](OC(C)=O)[C@@H]1OC(=O)O (stereo not given in full) | 34% | 27% | 0.07 mg/kg | 0.085 mg/kg |
| COc1ccc(C2C(C#N)=C(N)NC(S[C@@H]3O[C@H](OC(C)=O)[C@@H](OC(=O)O)[C@H](OC(C)=O)[C@H]3OC(C)=O)=C2C#N)cc1 (stereo not given in full) | 39% | 25% | 0.16 mg/kg | 0.15 mg/kg |
| CC(=O)O[C@H]1O[C@@H](SC2=C(C#N)C(c3ccc4ccccc4c3)C(C#N)=C(N)N2)[C@H](OC(C)=O)[C@@H](OC(C)=O)[C@H]1OC(=O)O (stereo not given in full) | 38% | 31% | 0.07 mg/kg | 0.065 mg/kg |
| COc1ccc(C2C(C#N)=C(N)NC(S[C@@H]3O[C@H](OC(C)=O)[C@H](OC(=O)O)[C@H](OC(C)=O)[C@H]3OC(C)=O)=C2C#N)cc1 (stereo not given in full) | 30% | 30% | 0.065 mg/kg | 0.06 mg/kg |
| CC(=O)O[C@H]1O[C@@H](Sc2nc(N)c(C#N)c(-c3ccc4ccccc4c3)c2C#N)[C@H](OC(C)=O)[C@@H](OC(C)=O)[C@@H]1OC(C)=O | 49% | 40% | 0.06 mg/kg | 0.06 mg/kg |
| CC(=O)O[C@H]1O[C@@H](Sc2nc(N)c(C#N)c(-c3ccc4ccccc4c3)c2C#N)[C@H](OC(C)=O)[C@@H](OC(C)=O)[C@H]1OC(C)=O | 50% | 39% | 0.135 mg/kg | 0.125 mg/kg |
| COc1ccc(-c2c(C#N)c(N)nc(S[C@@H]3O[C@H](OC(C)=O)[C@H](OC(C)=O)[C@H](OC(C)=O)[C@H]3OC(C)=O)c2C#N)cc1 | 48% | 47% | 0.07 mg/kg | 0.065 mg/kg |
| COc1ccc(C2C(C#N)=C(N)NC(S[C@@H]3O[C@H](O)[C@H](O)[C@H](O)[C@H]3O)=C2C#N)cc1 (stereo not given in full) | 63% | 44% | 0.08 mg/kg | 0.06 mg/kg |
| N#CC1=C(N)NC(S[C@@H]2O[C@H](O)[C@@H](O)[C@H](O)[C@H]2O)=C(C#N)C1c1ccc2ccccc2c1 (stereo not given in full) | 50% | 39% | 0.115 mg/kg | 0.11 mg/kg |
| COc1ccc(C2C(C#N)=C(N)NC(S[C@@H]3O[C@H](O)[C@@H](O)[C@H](O)[C@H]3O)=C2C#N)cc1 (stereo not given in full) | 69% | 55% | 0.095 mg/kg | 0.11 mg/kg |
| N#CC1=C(N)NC(S[C@@H]2O[C@H](O)[C@H](O)[C@H](O)[C@H]2O)=C(C#N)C1c1ccc2ccccc2c1 (stereo not given in full) | 60% | 45% | 0.12 mg/kg | 0.13 mg/kg |
| N#Cc1c(N)nc(S[C@@H]2O[C@H](O)[C@@H](O)[C@H](O)[C@H]2O)c(C#N)c1-c1ccc2ccccc2c1 | 58% | 51% | 0.11 mg/kg | 0.13 mg/kg |
| CC(=O)O[C@H]1O[C@@H](SC2=C(C#N)C(c3ccccc3)C(C#N)=C(N)N2)[C@H](OC(C)=O)[C@@H](OC(C)=O)[C@@H]1OC(=O)O (stereo not given in full) | 29% | 30% | 0.075 mg/kg | 0.08 mg/kg |
| CC(=O)O[C@H]1O[C@@H](SC2=C(C#N)C(c3ccc(Br)cc3)C(C#N)=C(N)N2)[C@H](OC(C)=O)[C@@H](OC(C)=O)[C@@H]1OC(=O)O (stereo not given in full) | 31% | 29% | 0.09 mg/kg | 0.09 mg/kg |
| CC(=O)O[C@H]1O[C@@H](SC2=C(C#N)C(c3ccccc3)C(C#N)=C(N)N2)[C@H](OC(C)=O)[C@@H](OC(C)=O)[C@H]1OC(=O)O (stereo not given in full) | 34% | 30% | 0.06 mg/kg | 0.07 mg/kg |
| CC(=O)O[C@H]1O[C@@H](Sc2nc(N)c(C#N)c(-c3ccc(Br)cc3)c2C#N)[C@H](OC(C)=O)[C@@H](OC(C)=O)[C@@H]1OC(C)=O | 48% | 46% | 0.075 mg/kg | 0.065 mg/kg |
| CC(=O)O[C@H]1O[C@@H](Sc2nc(N)c(C#N)c(-c3ccccc3)c2C#N)[C@H](OC(C)=O)[C@@H](OC(C)=O)[C@H]1OC(C)=O | 43% | 38% | 0.06 mg/kg | 0.065 mg/kg |
| N#Cc1c(N)nc(S[C@@H]2O[C@H](O)[C@H](O)[C@H](O)[C@H]2O)c(C#N)c1-c1ccc2ccccc2c1 | 57% | 53% | 0.125 mg/kg | 0.145 mg/kg |
| COc1ccc(-c2c(C#N)c(N)nc(S[C@@H]3O[C@H](O)[C@H](O)[C@H](O)[C@H]3O)c2C#N)cc1 | 56% | 47% | 0.13 mg/kg | 0.115 mg/kg |
| N#Cc1c(N)nc(S[C@@H]2O[C@H](O)[C@@H](O)[C@H](O)[C@H]2O)c(C#N)c1-c1ccc(Br)cc1 | 60% | 50% | 0.12 mg/kg | 0.105 mg/kg |
